# Compound activity from PubChem BioAssay.
# Granule exo inh = lytic granule exocytosis inhibition | TALL-104 LAMP-1 surface exposure, flow cytometry; cells stimulated with thapsigargin and PMA | inhibition, % at 10 µM | 0.66% of 360,000 active;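 active = inhibition above about 55%, limit read from the data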
# ABCB6 inh 2 = human ABCB6 transporter inhibition | Q9NP58 | K562-ABCB6 porphyrin accumulation, flow cytometry, 1 h; hits give low values | fluorescence ratio to DMSO, % at 10 µM | 0.19% of 360,000 active;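 active = fluorescence ratio to DMSO below 75%, the collection mean minus 3 SD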;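 note: signal is porphyrin accumulated inside mitochondria; 100% equals median channel fluorescence of DMSO control wells; lower ratio means ABCB6 inhibition with less porphyrin fluorescence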
# FGF22 binding = FGF22 (human) thermal shift binding. Q9HCT0. recombinant FGF22 thermal shift, SYPRO orange fluorescence; percent of sucrose octasulfate shift, DMSO zero. activity (Tm shift, normalised), % at 9.99 µM. 1.5% of 340,000 active. AID 651658;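 active = mean Tm shift, scaled 0 neutral to 100 positive control, at about 1.3% or above, every replicate too, limit read from the data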
# Target sequence (Q9HCT0 whole entry, looked up): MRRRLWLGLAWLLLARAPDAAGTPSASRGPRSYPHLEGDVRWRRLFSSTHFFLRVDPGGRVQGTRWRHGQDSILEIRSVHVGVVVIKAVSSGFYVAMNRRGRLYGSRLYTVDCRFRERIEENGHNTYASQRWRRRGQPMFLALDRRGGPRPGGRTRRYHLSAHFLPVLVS
# DAGLB inh = blocks human DAGLB lipase activity; 0.059% of 340,000 active; HEK293T DAGLB membrane lysate, EnzChek fluorogenic substrate; Q8NCG7; AID 504411; inhibition, % at 5.17 µM; in the data active = inhibition above about 34%;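 note: 0% = enzyme with vehicle and 100% = wells lacking enzyme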
# MT1-MMP act inh = MT1-MMP (human) activation inhibition; HT1080 RFP-PRO-GFP cells, GFP/RFP ratio fluorescence, overnight; percent of plate control window, DMSO zero; GFP/RFP ratio change, % at 20 µM; 0.061% of 360,000 active; AID 651647;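 active = GFP/RFP ratio change of at least 30% with cell ATP level not reduced by more than half and red fluorescence within 50% of control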
#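 Assay system: RFP-PRO-GFP reporter HT1080 cells; read-out basis: GFP/RFP fluorescence ratio; benchmarks: DMSO wells and RFP-L50D-GFP cells; doses: 20 µM single dose, 1% DMSO; schedule: overnight cell settling, then overnight compound exposure, 37 °C, 5% CO2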
# VLA-4 inh = inhibition in a human VLA-4 binding assay | P13612 | VLA-4 expressing cells, ligand binding flow cytometry | inhibition, % (about 7 µM as worked out from the volumes in the protocol) | 0.2% of 330,000 active; in the data active = inhibition above about 50%
# The depositor's hits bear a star; . = no result given. Most compounds without a hit are left out; they make up all but 2% or so of the library.
SMILES,Granule exo inh,ABCB6 inh 2,FGF22 binding,DAGLB inh,MT1-MMP act inh,VLA-4 inh
CCOC(=O)C[n+]1c(C)sc2ccc(OC)cc21,75*,94,.,-1,3,5
CO[C@H]1CN(C)C(=O)c2ccc(NC(=O)c3ccc4c(c3)OCO4)cc2OC[C@@H](C)NC[C@H]1C,.,.,0,.,.,.
O=C(O)C[C@H]1CC[C@H]2[C@@H](COC[C@H](O)CN2S(=O)(=O)c2ccc(F)cc2)O1,.,.,0,.,.,.
Cc1cc(C)n(-c2nc(Nc3ccccc3)nc(-n3nc(C)cc3C)n2)n1,-2,102,0,-1,5,5
C[C@H](NC(=O)C[C@@H]1CC[C@H]2[C@@H](COC[C@H](O)CN2Cc2cc(F)ccc2F)O1)c1ccccc1,.,.,0,.,.,.
Cc1cccc(N(C)S(=O)(=O)c2c[nH]c3ccc([N+](=O)[O-])cc23)c1,84*,94,0,-4,2,0
C/C=C/c1cnc2c(c1)C(=O)N([C@@H](C)CO)C[C@@H](C)[C@H](CN(C)C(=O)NC1CCCCC1)O2,.,.,0,.,.,.
Cc1ccc(/C=C/C(=O)NCCc2cccc(Cl)c2)o1,64*,99,0,1,-3,4
CO[C@H]1CN(C)C(=O)c2cc(NC(=O)c3cc(C)on3)ccc2OC[C@@H](C)NC[C@@H]1C,.,.,0,.,.,.
COc1ccc(S(=O)(=O)/N=C2/NC(=O)/C(=C/c3ccco3)S2)cc1,36,105,1.4*,11,-23,14
C#CCOc1ccccc1CNc1ccccc1,-1,94,43*,-1,-2,4
Oc1ccccc1CNCC12CC3CC(CC(C3)C1)C2,47,99,0,-5,-6,-52
CCC(=O)N(CC)C1=C(O)c2ccccc2C(=O)C1=O,92*,113,0,1,-17,-5
CCNC(=O)[C@@H]1[C@@H](CO)[C@@H]2Cn3c(ccc(-c4ccccc4)c3=O)[C@@H]2N1Cc1ccccc1,.,.,0,.,.,.
O=C(C[C@@H]1CC[C@H]2[C@@H](COC[C@H](O)CN2Cc2cccc(C(F)(F)F)c2)O1)NCCc1ccccc1,.,.,0,.,.,.
CC(C)(C)c1ccccc1OCCCCCn1ccnc1,1,97,44*,-5,-11,6
CNC(=O)C[C@@H]1CC[C@@H]2[C@H](COc3ccc(NC(=O)C(C)C)cc3C(=O)N2C)O1,.,.,0,.,.,.
CC(Sc1ccsc1[N+](=O)[O-])C(=O)NCc1ccccc1 (centres undefined),.,.,43*,.,.,10
CCOC(=O)NNS(=O)(=O)c1cc(Br)ccc1Br,0,103,43*,-2,0,9
CN1CCN(c2ccc(CNC(=O)C3Cc4c(-c5ccc(Cl)cc5)ccnc4O3)cc2)CC1 (centres undefined),20,91,43*,.,-4,.
C[C@H](CO)N1C[C@H](C)[C@H](CN(C)S(=O)(=O)c2cccs2)Oc2c(NC(=O)C3CC3)cccc2C1=O,.,.,0,.,.,.
C[C@H]1CN([C@@H](C)CO)C(=O)c2cc(NC(=O)Cn3cnnn3)ccc2O[C@@H]1CN(C)C,.,.,0,.,.,.
COc1cc(C)c(C(=O)Oc2cc(C)c(C(=O)O)c(O)c2C)c(O)c1C,3,102,1.6*,12,2,18
Cc1cccn2c(=O)c(C=O)c(Sc3ncccn3)nc12,-4,106,43*,1,0,-17
CC1(C)CC[C@]2(C(=O)O[C@@H]3O[C@H](CO)[C@@H](O)[C@H](O)[C@H]3O)CC[C@]3(C)C(=CCC4[C@@]5(C)CC[C@H](O[C@@H]6O[C@H](C(=O)O)[C@@H](O[C@H]7OC[C@@H](O)[C@@H](O)[C@@H]7O)[C@H](O)[C@H]6O)C(C)(C)C5CC[C@]43C)[C@@H]2C1 (some centres undefined),56*,98,0,2,-1,1
COC(=O)c1c(N2C(=O)Nc3ccccc3N2O)sc(C)c1C,-8,95,43*,0,-6,1
N#C/C(=C\c1cccnc1)C(=O)Nc1ccccc1,-1,101,.,1,-10,-8
CCOC(=O)C1(CCCc2ccccc2)CCN(C(=O)[C@@H]2C[C@@H](C)NC(=S)N2)CC1,-1,98,52*,-3,-2,-1
COc1ccc(NC(=O)N(C)C[C@@H]2Oc3c(NS(=O)(=O)c4ccc(Cl)cc4)cccc3C(=O)N([C@@H](C)CO)C[C@H]2C)cc1,.,.,0,.,.,.
